From PubChem
PPC-1+TRAIL kill: compounds killing PPC-1 cancer cells with TRAIL present, primary screen, TRAIL potentiator project, ATPLite luminescence, uHTS; PPC-1 cells + TRAIL, ATPLite viability luminescence; cell killing (% activity), % at 4 µM or 5 µM; 0.41% of 220,000 active; AID 1443, 2008;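 active = cell killing above 50% in the first pass at 4 µM, then a duplicate retest at 5 µM averaging 50% or more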
TRAIL sens C8: viability loss with TRAIL in NB7+C8 cells, primary screen, TRAIL sensitizer project, cell-based, ATPlite luminescence; inhibition (viability loss, TRAIL sensitization), % at 10 µM; 1% of 360,000 active;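 active = compounds causing at least 50% loss of cell viability in the single-dose screen, relative to plate controls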
FLuc act counter: FLuc activators, initial screening, artefact control for FLuc-dependent activation tests, biochemical, ATPlite luminescence. ATPlite luciferase biochemical, 10 min; 0 = ATP-free wells, 1 = DMSO control. activation factor at 10 µM. 200,000 tested, under 10 active;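 active = luciferase activation factor, scaled between plate controls, of at least 2 with compound at 10 µM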
Target sequence (P08659 whole entry, looked up): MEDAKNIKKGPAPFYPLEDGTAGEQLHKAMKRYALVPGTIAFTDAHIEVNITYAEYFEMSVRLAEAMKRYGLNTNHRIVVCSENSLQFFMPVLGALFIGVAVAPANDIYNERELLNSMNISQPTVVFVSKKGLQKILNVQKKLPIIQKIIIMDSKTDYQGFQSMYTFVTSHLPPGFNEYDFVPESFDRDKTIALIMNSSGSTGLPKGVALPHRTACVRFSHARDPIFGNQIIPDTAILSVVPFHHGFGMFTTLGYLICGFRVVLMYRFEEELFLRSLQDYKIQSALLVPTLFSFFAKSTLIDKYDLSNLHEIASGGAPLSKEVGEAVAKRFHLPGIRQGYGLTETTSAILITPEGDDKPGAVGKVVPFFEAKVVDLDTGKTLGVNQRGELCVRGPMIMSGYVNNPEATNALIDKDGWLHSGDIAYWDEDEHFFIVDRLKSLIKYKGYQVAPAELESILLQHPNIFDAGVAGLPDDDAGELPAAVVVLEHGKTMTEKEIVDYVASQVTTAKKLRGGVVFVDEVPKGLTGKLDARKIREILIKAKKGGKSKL
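System: luciferase plus luciferin reagent, cell-free; medium: PBS as buffer for the ATP substrate; dosing: test compounds dosed from 2 mM stocks in 100% DMSO; timing: 10 min post-reagent at room temperature; measured by: luminescence measurement of luciferase light output; evaluation: luciferase activation, seen as luminescence increase over controls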
FLuc inhib CS: firefly luciferase enzyme inhibitors, primary screen, artefact control for luciferase-based inhibitor screens, biochemical, luminescence, ATPLite | Luciferin 4-monooxygenase (Photinus pyralis), P08659 | 10 min | inhibition, % at 10 µM | 1.5% of 200,000 active;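 active = inhibition above about 50% when tested at 10 µM, limit read from the data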
HSP90 inh: HSP90 inhibitors, primary screen, cell lysate, luminescence. Heat shock protein HSP 90 (rabbit reticulocyte lysate; luciferase refolding). Rabbit reticulocyte lysate, luciferase refolding luminescence, 3 h. 0.91% of 290,000 active. inhibition, % at 5.6 µM;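 active = inhibition above the screen-wide mean plus 3 SD, computed separately per campaign, cut at about 16% in these data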;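 note: inhibitors lower the luminescence because luciferase stays unfolded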
Numbers stand for hits; – = inactive; · = no result given. Hits are enriched below; roughly 2% of the tested compounds scored in any of these assays.

SMILES	PPC-1+TRAIL kill	TRAIL sens C8	FLuc act counter	FLuc inhib CS	HSP90 inh
CCN1C(=O)[C@H]2[C@@H](c3ccc(C)cc3)N3C(=O)N(c4ccc(C(F)(F)F)cc4)C(=O)[C@@]3(Cc3ccccc3)[C@H]2C1=O	·	–	·	·	–
Cc1cc(C)nc(SCc2cc(=O)c(OC(=O)c3ccco3)co2)n1	–	–	–	–	–
O=C(N/N=C/c1cccc(NC(=O)c2ccc(Cl)cc2)c1)c1ccc(O)cc1	–	61.2	·	·	–
CCc1ccc2nc(N)sc2c1	–	–	–	56.3	–
COC(=O)c1ccc(-c2nc(O)c(C)s2)cc1	–	–	–	–	–
Cc1cccc(N(Cc2cc(=O)[nH]c3ccccc23)C(=O)CCl)c1	·	84.0	·	·	–
CCN1/C(=C/C=C/c2oc3ccc(-c4ccccc4)cc3[n+]2CC)Oc2ccc(-c3ccccc3)cc21	57	79	–	–	–
CCSc1ccc(-c2cc(NC=O)c3ncc(-c4cccc(C(=O)NCCN(C)C)c4)n3c2)cc1	·	79	·	·	·
COc1cc(N(C)C)ccc1C=c1c2ccccc2n2c1cc(-c1ccccc1)[n+]2C	·	54	·	·	·
CCc1nc2c(OCC3CCCCC3)cccn2c1N(C)C(=O)c1ccc(C)cc1	·	–	·	·	·
COc1cccc2sc3ccc(C#CC4(O)CCCCC4)cc3c(=O)c12	·	54	·	·	–
CCN(CCC(=O)Nc1cc([N+](=O)[O-])ccc1OC)Cc1ccccc1	–	–	–	–	–
Cc1ccnc(NC(=O)c2ccc3c(c2)C(=O)N(CC2CCCO2)C3=O)c1 (stereo not drawn)	–	–	–	56	–
CN(C)c1ccc(C=c2c3ccccc3n3c2cc(-c2ccccc2)[n+]3C)cc1	·	54	·	·	·
O=C(Nc1ccncc1)c1ccc2c(c1)OCCO2	–	–	–	–	–
O=C(CSc1nnc(NC(=O)c2ccccc2)s1)NCc1ccco1	·	61.2	·	·	–
COc1ccc(S(=O)(=O)N(CC(=O)NCc2cccnc2)c2ccc(F)cc2)cc1OC	–	·	–	–	–
Nc1nc(N)c(-c2cccc(C(F)(F)F)c2)c(Cc2cccc(C(F)(F)F)c2)n1	·	77.7	·	·	·
Cn1c(-c2ccc(Br)o2)nc2ccccc21	–	52	–	83	–
CC(=O)Nc1nc2cc3c(cc2s1)OCO3	–	–	–	–	–
Cc1ccc(N(Cc2ccccc2)C(=O)c2ccc(Cl)c(S(=O)(=O)N3CCOCC3)c2)cc1	·	–	·	·	·
O=c1c(-c2ccc3c(c2)OCCO3)coc2cc(OC3OC(CO)C(O)C(O)C3O)ccc12 (stereo not drawn)	–	54.4	·	·	–
COc1ccc(-c2nc(SCC(=O)N(CC(C)C)c3c(N)n(Cc4ccccc4)c(=O)[nH]c3=O)n[nH]2)cc1	·	51	·	·	·
Nc1nc2c(nnn2C2CC(O)C(CO)O2)c(=O)[nH]1 (stereo not drawn)	·	–	·	·	·
Fc1ccc(C2Nc3cccc4cccc(c34)N2)cc1	·	–	·	·	–
SMILES	PPC-1+TRAIL kill	TRAIL sens C8	FLuc act counter	FLuc inhib CS	HSP90 inh
COc1ccccc1CN1C(=O)C(C)ON=C1c1ccccc1F (stereo not drawn)	·	–	·	·	·
CCOC(=O)c1cnc2c(-c3ccccc3)cnn2c1C	–	58	–	75	–
O=C(Nc1ccc(SC(F)(F)F)cc1)c1ccccn1	–	–	–	71.2	–
O=S(=O)(Nc1cc(Sc2cccc3cccnc23)c(O)c2ccccc12)c1ccccc1	70	·	–	–	–
COc1ccc(C2C(O)C(c3c[nH]c4ccccc34)=NN2C(=O)CCl)cc1 (stereo not drawn)	·	96	·	·	–
O=C(N/N=C/c1ccc2c(c1)OCO2)C(=O)Nc1ccccc1Cl	·	–	·	·	–
O=C(CCc1ccccc1)c1ccc2c(c1)OCCCO2	–	–	–	–	–
O=C(O/N=C1\CCS(=O)(=O)c2sccc21)c1ccc(F)cc1	–	–	–	–	–
OC(c1cccc(F)c1)c1ncc(-c2ccc(C(F)(F)F)cc2)[nH]1 (stereo not drawn)	·	–	·	·	·
O=C(CSc1nnc(NC(=O)c2ccccc2F)s1)Nc1ccccc1F	–	58.5	–	88.6	–
Cc1cc(C(=O)Cn2nc(C(=O)O)c3ccccc3c2=O)c(C)n1CCc1ccc(F)cc1	–	–	·	·	–
N#CC1(NC(=O)CSc2nc3ccccc3o2)CCCCC1	·	–	·	·	·
CCN(CC)S(=O)(=O)c1ccc(N/N=C/c2ccc(O)cc2O)nc1	52	–	–	–	–
COc1ccc(-c2coc3cc(O[C@@H]4O[C@H](CO)[C@@H](O)[C@H](O)[C@H]4O)ccc3c2=O)cc1	·	–	·	·	·
COc1ccc(NC(=O)CCCc2ccccc2)cc1OC	·	–	·	·	–
COc1cccc(-c2cc(C(=O)Nn3cnnc3)c3ccccc3n2)c1	–	52	–	82	–
Cc1csc(NC(=O)c2cncc(Br)c2)n1	–	–	–	50	–
CC(/C=C/c1ccc(N(C)C)cc1)=N\N=C(/N)SC1CC(=O)N(c2ccc(C(=O)O)cc2)C1=O (stereo not drawn)	54	–	–	69	–
C#CCOCCOCCOCCNc1nc(N2CCN(C(=O)CCCCCCCCCCNC(=O)Cn3cc(CCCCCN)nn3)CC2)nc(N2CCN(C(=O)CCCCCCCCCCNC(=O)[C@@H](CCSC)n3cc(CCO)nn3)CC2)n1	·	–	·	·	·
CNC(=S)N/N=C/c1cccc(OCc2ccccc2F)c1	–	–	–	52	–
COc1ccc(-c2nn(-c3ccccc3)cc2/C=N/Nc2ccc(Cl)c(C(=O)O)c2)cc1OC	–	–	·	·	17
O=C(O)COc1ccc(/C=N/Nc2nc(Nc3ccccc3)nc(N3CCCCC3)n2)cc1	–	–	–	54.9	–
COc1ccccc1N1CCN(c2nc(-c3ccccc3)cc(C(F)(F)F)n2)CC1	–	–	–	–	–
CCOC(=O)Cc1cc(=O)n2[nH]c(-c3ccc(C)cc3)cc2n1	–	–	–	54	–
Cn1cc(C=CC(=O)O)c2nccnc21	·	–	·	·	·
SMILES	PPC-1+TRAIL kill	TRAIL sens C8	FLuc act counter	FLuc inhib CS	HSP90 inh
O=C(Nc1cccnc1)c1ccc(-c2ccc(Cl)cc2)o1	–	–	–	66	–
CC(C)c1onc(C(=O)N2CCN(c3ccccc3)CC2)c1[N+](=O)[O-]	–	–	·	·	–
CC(C(=O)O/N=C(\N)c1ccccn1)c1ccc([N+](=O)[O-])cc1 (stereo not drawn)	·	–	·	·	–
CC(C)c1ccc(C(=O)OCC(=O)NC2CCCC2)cc1	·	–	·	·	–
CCc1cc2c(=O)c(-c3nc(C)cs3)coc2cc1O	–	–	·	·	–
CCc1ccc(NC(=O)Nc2cccc(OC)c2)cc1	–	–	–	52	–
c1csc(-c2cn3ccc4ccccc4c3n2)c1	–	–	–	53.1	–
CC(C)c1ccc(-c2cc(C(=O)NN3CCN(C)CC3)c3ccccc3n2)cc1	66	77	–	88	–
